The source made the active and inactive calls.
Key:
[1] = system: HeLa; experiment: Cytotoxicity against human HeLa cells at 100 uM; type: functional, cell-based
[2] = system: Jurkat; experiment: Induction of apoptosis in human Jurkat T cells assessed as sub-G0/G1 fraction at 10 uM after 24 hrs by flow cytometry; type: functional
How it was run: (§1)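 Jurkat cells (10^6) grown in RPMI 1640 with 10% heat-inactivated FBS, 2 mM glutamine, penicillin and streptomycin, then treated 6 or 24 h. Cells fixed in 70% ethanol for 24 h at 4 °C, washed in PBS with 4% glucose, treated with RNase A (50 U/mL) and stained with PI (20 µg/mL) for 1 h at room temperature. Subdiploid (sub-G0/G1) percentage measured by flow cytometry.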

[3] = system: Jurkat; experiment: Induction of apoptosis in human Jurkat T cells assessed as sub-G0/G1 fraction at 1 uM after 6 hrs by flow cytometry; type: functional; how it was run: as §1
[4] = system: HeLa; experiment: Cytotoxicity against human HeLa cells at 100 ug/mL
[5] = system: HeLa; experiment: Inhibition of PMA-induced NF-kappaB activation in human HeLa cells at 16 uM after 7 hrs by IL6/luciferase reporter gene assay; type: cell-based
How it was run: (§2)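 HeLa cells stably transfected with an IL-6 promoter–luciferase reporter, stimulated with PMA (50 ng/mL final) for 7 h in the presence of compound. Luminescence given as % of RLU of the PMA-stimulated control, mean of three experiments. Active if ≥30% of positive control. Unstimulated cells served as negative control.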

[6] = system: HeLa; experiment: Inhibition of PMA-induced NF-kappaB activation in human HeLa cells at 8 uM after 7 hrs by IL6/luciferase reporter gene assay; type: cell-based; how it was run: as §2
[7] = system: HeLa; experiment: Cytotoxicity against human HeLa cells after 72 hrs by MTT assay; type: functional, cell-based
How it was run: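 HeLa cells exposed to compound for 72 h, then incubated 2 h at 37 °C with 0.5 mg/mL MTT. Formazan dissolved in 90% 2-propanol with DMSO. IC50 read from the concentration–response.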

[8] = system: HeLa; experiment: Cytotoxicity against human HeLa cells after 7 hrs; type: functional, cell-based
How it was run: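 HeLa cells stably carrying an IL-6 promoter–luciferase reporter, exposed to compound with PMA (50 ng/mL final) for 7 h. Toxicity judged visually at 40× magnification from changes in cell morphology.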

[9] = system: Jurkat; experiment: Induction of apoptosis in human Jurkat T cells assessed as sub-G0/G1 fraction at 20 uM after 24 hrs by flow cytometry; type: functional; how it was run: as §1
[10] = system: Jurkat; experiment: Induction of apoptosis in human Jurkat T cells assessed as sub-G0/G1 fraction at 10 uM after 6 hrs by flow cytometry; type: functional; how it was run: as §1
[11] = system: Jurkat; experiment: Induction of apoptosis in human Jurkat T cells assessed as sub-G0/G1 fraction at 1 uM after 24 hrs by flow cytometry; type: functional; how it was run: as §1
[12] = system: Jurkat; experiment: Induction of apoptosis in human Jurkat T cells assessed as sub-G0/G1 fraction at 20 uM after 6 hrs by flow cytometry; type: functional; how it was run: as §1
[13] = organism: Homo sapiens; experiment: Inhibition of NF-kappaB activation in human HeLa-Tet-On cells assessed as inhibition of doxycyclin-induced HIV1-LTR transactivation at 5 uM after 6 hrs by luciferase reporter gene assay; type: cell-based
How it was run: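 HeLa-Tet-On-Luc cells seeded at 5 × 10^5 cells/mL the day before, then stimulated with doxycycline (2 µg/mL) with or without compound for 6 h. Cells washed in PBS and lysed, and luciferase activity measured.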

[14] = system: Jurkat; experiment: Inhibition of TNF-alpha-induced NF-kappaB activation in human Jurkat 5.1 cells preincubated for 30 mins measured after 6 hrs by HIV1-LTR luciferase assay; type: cell-based
How it was run: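 5.1 cells preincubated with compound (5, 10, 20 µM) for 30 min, then stimulated with TNF (2 ng/mL) for 6 h. Lysis in Tris phosphate pH 7.8 buffer with Triton X-100. Luciferase read after subtracting lysis-buffer background and normalised to Bradford protein (RLU/µg). Result expressed as fold induction, mean of three experiments.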

[15] = system: HeLa; experiment: Inhibition of PMA-induced NF-kappaB activation in human HeLa cells at 2 uM after 7 hrs by IL6/luciferase reporter gene assay relative to untreated control; type: cell-based; design: scale not given: the % may be the effect or the level left; how it was run: as §2
[16] = system: HeLa; experiment: Inhibition of PMA-induced NF-kappaB activation in human HeLa cells at 4 uM after 7 hrs by IL6/luciferase reporter gene assay relative to untreated control; type: cell-based; design: scale not given: the % may be the effect or the level left; how it was run: as §2

SMILES | Activity [1] | Activity [2] | Activity [3] | Activity [4] | Activity [5] | Activity [6] | IC50 [7] | Activity [8] | Activity [9] | Activity [10] | Activity [11] | Activity [12] | Activity [13] | Activity [14] | Activity [15] | Activity [16]
C[C@@]12C[C@H]3OC(=O)[C@@H]1CO[C@@]14O[C@]5([C@H]2C1=O)[C@@](O)(CC[C@H]1[C@H]4C[C@@H](O)[C@@]2(O)CC=CC(=O)[C@]12C)C(=O)O[C@@]35C | Not toxic | – | – | – | – | – | – | – | – | – | – | – | – | – | – | –
C[C@]12C(=O)C=CCC1=CC[C@@H]1[C@@H]2CC[C@]2(O)C(=O)O[C@@]3(C)[C@H]4C[C@]5(C)[C@@H](CO[C@@]16O[C@@]32[C@H]5C6=O)C(=O)O4 [PHYSALIN B] | – | 49.7% | 1.83% | Toxic | Active | Active | 2000 nM | Not toxic | 50% | 2.08% | 6.27% | 2.08% | – | – | – | –
C[C@@]12C[C@H]3OC(=O)[C@@H]1CO[C@]14O[C@]5([C@H]2C1=O)[C@@](O)(CC[C@H]1[C@H]4C[C@H]2O[C@]24CC=CC(=O)[C@]14C)C(=O)O[C@@]35C [PHYSALIN F] | Toxic | 58.2% | 2.71% | – | Active | Active | 2000 nM | Not toxic | 64.6% | 2.07% | 50.2% | 1.64% | inactive | Dose-dependent effect | 20% | 7%

— ChEMBL document CHEMBL1157270, “Physalins from Witheringia solanacea as modulators of the NF-kappaB cascade” (J Nat Prod, 2006)
